Bioassay records from PubChem.
Arrestin-AP2 inh = inhibitors of beta-arrestin/AP2 binding, primary screen, biochemical, GPCR trafficking, flow cytometry; beta-arrestin 1 C-terminal peptide binding to AP2 beta2-adaptin appendage (human); FITC-arrestin peptide / GST-AP2 beads; AP2 beta2 appendage carries R879A mutation; inhibition, % at 10 µM; 340,000 compounds, 0.31% hits; AID 504490, 2011;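 active = inhibition above a set limit, near 3 SD of compounds lacking own fluorescence, cut at about 54% in these data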
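Material – AP2 appendage R879A on GSH beads · Buffer or medium – PBS with 0.05% Tween 20 and 0.1% BSA · Probe or stimulus – fluorescein-tagged arrestin peptide at 50 nM final · Incubation – compound with beads 12 min RT, then probe 1 h RT · Detection – high-throughput flow cytometry of beads, ex 488, em 535 nm · Evaluation – percent response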
PLC-beta3 inh = human PLC-beta3 inhibitors, primary screen, biochemical, fluorescence | 370,000 compounds, 0.18% hits | Purified PLC-beta3, fluorogenic substrate | 1-phosphatidylinositol 4,5-bisphosphate phosphodiesterase beta-3 (Homo sapiens), Q01970 | inhibition, % at 12.2 µM
Target sequence (Q01970 whole entry, looked up): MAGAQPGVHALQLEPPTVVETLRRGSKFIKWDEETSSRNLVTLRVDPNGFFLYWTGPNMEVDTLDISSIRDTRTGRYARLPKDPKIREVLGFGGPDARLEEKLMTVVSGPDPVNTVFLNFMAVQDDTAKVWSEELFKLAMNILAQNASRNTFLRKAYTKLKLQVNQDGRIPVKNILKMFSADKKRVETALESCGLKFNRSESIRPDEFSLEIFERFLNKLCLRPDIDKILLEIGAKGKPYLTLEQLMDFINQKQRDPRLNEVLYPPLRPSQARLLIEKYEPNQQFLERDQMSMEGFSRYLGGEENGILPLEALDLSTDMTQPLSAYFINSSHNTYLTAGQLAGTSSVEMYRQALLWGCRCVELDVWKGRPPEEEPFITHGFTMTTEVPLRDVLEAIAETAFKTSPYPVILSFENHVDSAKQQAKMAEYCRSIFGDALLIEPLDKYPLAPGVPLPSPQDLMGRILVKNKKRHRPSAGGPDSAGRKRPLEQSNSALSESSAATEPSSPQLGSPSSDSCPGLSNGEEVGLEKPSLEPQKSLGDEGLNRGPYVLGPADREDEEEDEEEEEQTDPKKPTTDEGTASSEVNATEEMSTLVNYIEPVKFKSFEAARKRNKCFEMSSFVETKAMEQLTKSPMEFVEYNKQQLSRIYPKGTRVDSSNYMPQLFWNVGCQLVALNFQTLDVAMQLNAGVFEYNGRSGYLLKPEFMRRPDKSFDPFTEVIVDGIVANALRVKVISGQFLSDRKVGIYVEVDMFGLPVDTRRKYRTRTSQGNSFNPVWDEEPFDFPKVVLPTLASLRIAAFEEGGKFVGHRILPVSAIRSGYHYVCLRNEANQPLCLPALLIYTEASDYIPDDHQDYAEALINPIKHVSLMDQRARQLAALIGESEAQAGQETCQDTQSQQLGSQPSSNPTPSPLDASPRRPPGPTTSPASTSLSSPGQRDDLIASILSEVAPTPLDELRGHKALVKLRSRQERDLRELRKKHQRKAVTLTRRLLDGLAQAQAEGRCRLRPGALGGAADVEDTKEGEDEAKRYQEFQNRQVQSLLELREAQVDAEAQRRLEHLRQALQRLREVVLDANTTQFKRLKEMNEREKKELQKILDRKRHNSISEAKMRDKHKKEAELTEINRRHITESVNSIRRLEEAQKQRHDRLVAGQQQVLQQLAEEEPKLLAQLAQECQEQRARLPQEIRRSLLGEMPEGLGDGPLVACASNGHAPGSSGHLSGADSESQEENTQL
sPLA2-III inh = human group III sPLA2 inhibitors, primary screen, biochemical, QFRET, BODIPY PC-A2 liposome substrate; Group 3 secretory phospholipase A2 (Homo sapiens), Q9NZ20; QFRET BODIPY PC-A2 liposome hydrolysis, fluorescence; inhibition, % at 12.2 µM; 370,000 compounds, 0.56% hits; AID 743126, 2013;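 active = inhibition above mean plus 3 SD of compounds lying within the high and low control bounds, cut at about 19% in these data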
proCasp3 act = activators of human procaspase-3 D3A mutant, primary screen, biochemical, absorbance, PC-3 D3A mutant, single concentration; activation, % at 8.5 µM; AID 463141, 2010; 330,000 compounds, 0.11% hits; recombinant procaspase-3 D3A, Ac-DEVD-pNA absorbance 405 nm; Caspase-3 (Homo sapiens), P42574;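 active = activation above the mean of all tested compounds plus 3 SD, cut at about 21% in these data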
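Technique: 405 nm absorbance of p-nitroaniline, reads at 0 and 120 min; Test system: Procaspase-3 D3A mutant; Incubation: 1 h enzyme-compound preincubation, then 2 h substrate reaction, 25 °C; Repeats: singlicate, each compound tested once; Benchmarks: low control DMSO wells, high control DMSO plus 5 µM PC-3 D3A.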
PLC-gamma1 inh = PLC-gamma1 enzyme inhibitors, primary screen, biochemical, fluorescence, purified enzyme. fluorogenic substrate. 370,000 compounds, 0.84% hits. inhibition, % at 12.2 µM. 1-phosphatidylinositol 4,5-bisphosphate phosphodiesterase gamma-1 (Homo sapiens), P19174; in the data active = inhibition above about 9.5%
proCasp7 act = procaspase-7 activators, primary screen, counter-screen for procaspase-3 activator project, biochemical, absorbance, HTS, human. Caspase-7 (Homo sapiens), P55210. recombinant procaspase-7, Ac-DEVD-pNA absorbance 405 nm; D23A/D198A/D206A triple mutant, cannot self-cleave; scale: DMSO 0, 5 µM enzyme 100. activation, % at 8.5 µM. 330,000 compounds, 0.093% hits. AID 463210, 2010;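 active = percent activation above the screen-wide mean plus 3 SD, cut at about 25% in these data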
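Test system: Procaspase-7 triple mutant (PC-7 D3A). Also added: Ac-DEVD-pNA substrate, 400 µM as added. Schedule: 1 h enzyme–compound preincubation and 2 h substrate reaction, both 25 °C. Signal: p-Nitroaniline absorbance at 405 nm, read at 0 and 120 min. Control set: low DMSO alone, high DMSO plus 5 µM PC-7.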
PLCgamma1 ctr = PLC-gamma1 enzyme inhibitors, counter-screen for PLC-beta3 inhibitor project, biochemical, fluorescence; shares compounds with PLC-gamma1 inh; purified PLC-gamma1, fluorogenic substrate; inhibition, % at 12.3 µM; 3,300 compounds, 3.1% hits; AID 743258, 2014; in the data active = inhibition above about 9.5%
PLCb3 confirm = PLC-beta3 inhibitor confirmation, biochemical, fluorescence, purified enzyme; inhibition, % at 12.3 µM; fluorogenic substrate fluorescence; 3,300 compounds, 1% hits; shares compounds with PLC-gamma1 inh
A number is an active result. The list is not random: actives were taken first. Their share in the collection is about 1.9%. Rule as the data show it, unless noted: active = inhibition above about 11%; inactive = the rest.

Screening CCOc1cccc(-c2c(C(=O)N/N=C/c3ccc(C)s3)nnn2-c2nonc2N)c1 returned Arrestin-AP2 inh inactive, PLC-beta3 inh inactive, sPLA2-III inh inactive, proCasp3 act inactive, PLC-gamma1 inh inactive and proCasp7 act inactive.
`CCN1/C(=C/c2ccc3ccccc3[n+]2CCCS(=O)(=O)[O-])C=Cc2cc(C)ccc21` gave Arrestin-AP2 inh inactive, PLC-beta3 inh inactive, sPLA2-III inh inactive and PLC-gamma1 inh inactive.
Screening C/C(=C1\SC(N2CCOCC2)=NC1=O)c1ccc(C)cc1 returned Arrestin-AP2 inh inactive, PLC-beta3 inh inactive, sPLA2-III inh inactive, proCasp3 act inactive, PLC-gamma1 inh 10, proCasp7 act inactive, PLCgamma1 ctr inactive and PLCb3 confirm inactive.
`CCOC(=O)N(NC(=O)C(O)(C(C)C)C(C)C)c1ccccc1` gave Arrestin-AP2 inh inactive, PLC-beta3 inh inactive, sPLA2-III inh inactive, proCasp3 act inactive, PLC-gamma1 inh inactive and proCasp7 act inactive.
O[C@H](COc1cccc(Br)c1)CN1CCC(C(O)(c2ccccc2)c2ccccc2)CC1 was read as PLC-beta3 inh inactive, sPLA2-III inh inactive and PLC-gamma1 inh inactive.
For Cc1ccc2nc(-c3ccc(NS(=O)(=O)c4c(C)n(C)c(=O)n(C)c4=O)cc3)sc2c1 the results were Arrestin-AP2 inh inactive, PLC-beta3 inh inactive, sPLA2-III inh inactive, proCasp3 act inactive, PLC-gamma1 inh inactive and proCasp7 act inactive.
COc1ccc(NC2SC(=O)N(C)C2=O)cc1 (stereo not given) was read as Arrestin-AP2 inh inactive, PLC-beta3 inh inactive, sPLA2-III inh inactive, proCasp3 act inactive, PLC-gamma1 inh inactive and proCasp7 act inactive.
`Cc1cccc(C2(c3cccc(C)c3)OC(=O)c3ccccc32)c1` gave Arrestin-AP2 inh inactive, PLC-beta3 inh inactive, sPLA2-III inh inactive, proCasp3 act inactive, PLC-gamma1 inh 14, proCasp7 act inactive, PLCgamma1 ctr inactive and PLCb3 confirm inactive.
For CC(C)NC(=S)NN=C1c2ccccc2-c2ccccc21 the results were Arrestin-AP2 inh inactive, PLC-beta3 inh inactive, sPLA2-III inh inactive, proCasp3 act inactive, PLC-gamma1 inh inactive and proCasp7 act inactive.
Screening COc1ccc(OCCOc2ccc(S(=O)(=O)N3CCCC3)cc2[N+](=O)[O-])cc1 returned Arrestin-AP2 inh inactive, PLC-beta3 inh inactive, sPLA2-III inh inactive, proCasp3 act inactive, PLC-gamma1 inh inactive and proCasp7 act inactive.
CCNC(=O)C[C@H]1CC[C@H]2[C@@H](COc3ccc(NC(=O)c4ccc5c(c4)OCO5)cc3C(=O)N2C)O1 was read as PLC-beta3 inh inactive, sPLA2-III inh inactive, PLC-gamma1 inh 9.6, PLCgamma1 ctr 15.3 and PLCb3 confirm 13.9.
`CC(C)(C)C(=O)Cn1ncc(Cl)c(Cl)c1=O` gave Arrestin-AP2 inh inactive, PLC-beta3 inh inactive, sPLA2-III inh inactive and PLC-gamma1 inh inactive.
Screening O=C(OCc1ccccc1)N1CCc2ccccc21 returned Arrestin-AP2 inh inactive, PLC-beta3 inh inactive, sPLA2-III inh inactive, proCasp3 act inactive, PLC-gamma1 inh inactive and proCasp7 act inactive.
Cc1cc2c(cc1C)-n1nnnc1C(N1CCN(C(=O)OCc3ccccc3)CC1)C(=O)N2 (stereo not given) was read as PLC-beta3 inh inactive, sPLA2-III inh inactive and PLC-gamma1 inh inactive.
C=C1CCC2C(C)(C)CCC[C@]2(C)[C@H]1CC1=C(O)C(=O)C(CO)=CC1=O (stereo not given in full) was read as PLC-beta3 inh inactive, sPLA2-III inh inactive and PLC-gamma1 inh inactive.
CCOc1ccc(N2C(=O)CC(S/C(N)=N/N=C/c3cccs3)C2=O)cc1 (stereo not given) was read as Arrestin-AP2 inh inactive, PLC-beta3 inh inactive, sPLA2-III inh inactive, proCasp3 act inactive, PLC-gamma1 inh 10.3, proCasp7 act inactive, PLCgamma1 ctr inactive and PLCb3 confirm inactive.
CCc1ccc2c(CN3CCN(S(=O)(=O)c4ccc5c(c4)OCCO5)CC3)cc(=O)oc2c1 was read as Arrestin-AP2 inh inactive, PLC-beta3 inh inactive, sPLA2-III inh inactive, proCasp3 act inactive, PLC-gamma1 inh inactive and proCasp7 act inactive.
`COC(=O)/C=C(\C)NC(=O)c1ccccc1Cl` gave Arrestin-AP2 inh inactive, PLC-beta3 inh 11, sPLA2-III inh inactive, proCasp3 act inactive, PLC-gamma1 inh inactive, proCasp7 act inactive, PLCgamma1 ctr inactive and PLCb3 confirm inactive.
`COC(=O)[C@H]1C[C@@]2(N3CCCC3)c3ccccc3N(C(=O)OC(C)(C)C)[C@H]2N1C(=O)OC(C)(C)C` gave PLC-beta3 inh inactive, sPLA2-III inh inactive and PLC-gamma1 inh inactive.
For COc1ccc(C(=O)OCCCN(C)C2CN(Cc3cn(Cc4ccc([N+](=O)[O-])cc4)nn3)S(=O)(=O)C2)cc1OC (stereo not given) the results were PLC-beta3 inh inactive, sPLA2-III inh inactive and PLC-gamma1 inh inactive.
Cc1cc(C)c(NC(=O)Nc2ccccc2C)c(Cl)c1 was read as Arrestin-AP2 inh inactive, PLC-beta3 inh inactive, sPLA2-III inh inactive, proCasp3 act inactive, PLC-gamma1 inh inactive and proCasp7 act inactive.
`Oc1ccccc1-c1nc(N2CCCC2)c2ccccc2n1` gave Arrestin-AP2 inh inactive, PLC-beta3 inh inactive, sPLA2-III inh inactive, proCasp3 act inactive, PLC-gamma1 inh inactive and proCasp7 act inactive.
O=C(NN1C(=O)CSC1=S)C(=O)NN1C(=O)CSC1=S was read as Arrestin-AP2 inh inactive, PLC-beta3 inh inactive, sPLA2-III inh inactive, proCasp3 act inactive, PLC-gamma1 inh 43.6, proCasp7 act inactive, PLCgamma1 ctr 71.3 and PLCb3 confirm inactive.
Screening CCOC(=O)[C@]12CCCCC/C=C\1N(CCc1ccc(Cl)cc1)C(=O)[C@H]2CC(=O)N1CCN(C(=O)C2CC2)CC1 returned PLC-beta3 inh inactive, sPLA2-III inh inactive and PLC-gamma1 inh inactive.
